{
  "source": "paper PMC3229844",
  "about": "(Chemmedchem, 2011)",
  "key": {"[1]": {"target": "T1, CXCR4 (Homo sapiens, UniProt P61073)", "T1 sequence (P61073 whole entry)": "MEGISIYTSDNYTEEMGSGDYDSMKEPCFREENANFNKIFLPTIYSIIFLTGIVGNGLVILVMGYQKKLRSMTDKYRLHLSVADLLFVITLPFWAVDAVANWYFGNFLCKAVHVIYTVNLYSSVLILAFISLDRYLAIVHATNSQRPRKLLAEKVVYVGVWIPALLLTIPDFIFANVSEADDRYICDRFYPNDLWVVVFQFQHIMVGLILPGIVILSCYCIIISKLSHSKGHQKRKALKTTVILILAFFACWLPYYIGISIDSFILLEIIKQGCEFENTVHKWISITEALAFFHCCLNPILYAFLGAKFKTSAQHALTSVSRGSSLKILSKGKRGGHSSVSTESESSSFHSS", "format": "binding", "details": "Table 1; mean±SD of three experiments except values greater than 100 nM"}, "[2]": {"assay": "Biodistribution of [68Ga]2 c in OH1 tumor-bearing nude mice", "format": "in vivo", "details": "nude, mouse, tumor / muscle, total radioactivity, Tumor/Muscle ratio, Blockade, 1 h p.i. (n=4), in the presence of 50 μg cyclo-(D-Tyr 1-Arg 2-Arg 3-Nal 4-Gly 5), OH1 mice", "outline": "(§1)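 Tracer: 68Ga-labeled test compound, given alone or co-injected with 50 μg competitor, in nude mice bearing OH-1 human small-cell lung cancer xenografts. Animals were sampled at 60 and 120 min post-injection. Organ and tumour activity was expressed as %ID g−1, and tumour/muscle ratios were derived.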"}, "[3]": {"tested_on": "OH-1 human small-cell lung cancer xenografts", "assay": "Biodistribution of [68Ga]2 c in OH1 tumor-bearing nude mice", "format": "in vivo", "outline": "as §1"}, "[4]": {"tested_on": "OH-1 human small-cell lung cancer xenografts", "assay": "PET imaging of CXCR4 expression in tumor-bearing nude mice", "format": "in vivo"}, "[5]": {"target": "T1, CXCR4", "details": "value taken from the literature; cited from earlier work"}, "[6]": {"details": "1 h p.i. (n=4), in the presence of 50 μg cyclo-(D-Tyr 1-Arg 2-Arg 3-Nal 4-Gly 5), OH1 mice"}},
  "note": "Where two headings read alike, the source gives them in different places. Square brackets hold non-standard residues; d marks the D form. Side chains are listed from the residue outwards. Peptide text beside a SMILES is read from it. * marks the point of attachment. DOTA = O=C(O)CN1CCN(CC(=O)O)CCN(CC(=O)*)CCN(CC(=O)O)CC1; 2Nal = N[C@@H](Cc1ccc2ccccc2c1)C(=O)O; dNMeOrn = CN[C@H](CCCN)C(=O)O; 4Amb = NCc1ccc(C(=O)O)cc1",
  "data": [
    {"molecule": "CN1C(=O)[C@@H](Cc2ccc(O)cc2)NC(=O)CNC(=O)[C@H](Cc2ccc3ccccc3c2)NC(=O)[C@H](CCCNC(=N)N)NC(=O)[C@H]1CCCNC(=O)c1ccc(CNC(=O)CN2CCN(CC(=O)O)CCN(CC(=O)O)CCN(CC(=O)O)CC2)cc1", "note": "[2 b] (cyclo([dY][dNMeOrn]([4Amb-DOTA])R[2Nal]G))", "values": [
      {"measurement": "IC50", "setting": "[1]", "result": "44 ± 4", "unit": "nM"}
    ]},
    {"molecule": "CN1C(=O)[C@@H](Cc2ccc(O)cc2)NC(=O)CNC(=O)[C@H](Cc2ccc3ccccc3c2)NC(=O)[C@H](CCCNC(=N)N)NC(=O)[C@H]1CCCNC(=O)c1ccc(CNC(=O)CN2CCN(CC(=O)O)CCN(CC(=O)O)CCN(CC(=O)O)CC2)cc1", "note": "[[^68Ga]2 c, metal not drawn] (cyclo([dY][dNMeOrn]([4Amb-DOTA])R[2Nal]G))", "values": [
      {"measurement": "tissue to tissue ratio at 1 h", "setting": "[2]", "result": "3.45 ± 1.45"},
      {"measurement": "Blockade, Adrenal glands", "setting": "[3]; [6]", "result": "0.87±0.32", "unit": "%ID g^−1"},
      {"measurement": "Blockade, Blood", "setting": "[3]; [6]", "result": "2.50±0.64", "unit": "%ID g^−1"},
      {"measurement": "Blockade, Heart", "setting": "[3]; [6]", "result": "1.38±0.52", "unit": "%ID g^−1"},
      {"measurement": "Blockade, Intestine", "setting": "[3]; [6]", "result": "1.00±0.32", "unit": "%ID g^−1"},
      {"measurement": "Blockade, Kidney", "setting": "[3]; [6]", "result": "7.19±1.83", "unit": "%ID g^−1"},
      {"measurement": "Blockade, Liver", "setting": "[3]; [6]", "result": "2.27±0.59", "unit": "%ID g^−1"},
      {"measurement": "Blockade, Lung", "setting": "[3]; [6]", "result": "3.25±1.06", "unit": "%ID g^−1"},
      {"measurement": "Blockade, Muscle", "setting": "[3]; [6]", "result": "0.58±0.21", "unit": "%ID g^−1"},
      {"measurement": "Blockade, Pancreas", "setting": "[3]; [6]", "result": "0.75±0.19", "unit": "%ID g^−1"},
      {"measurement": "Blockade, Spleen", "setting": "[3]; [6]", "result": "1.03±0.40", "unit": "%ID g^−1"},
      {"measurement": "Blockade, Stomach", "setting": "[3]; [6]", "result": "1.40±0.30", "unit": "%ID g^−1"},
      {"measurement": "Blockade, Tumor", "setting": "[3]; [6]", "result": "1.88±0.30", "unit": "%ID g^−1"},
      {"measurement": "Biodistribution, Adrenal glands", "setting": "[3]; 1 h p.i. (n=8), OH1 mice", "result": "0.83±0.55", "unit": "%ID g^−1"},
      {"measurement": "Biodistribution, Blood", "setting": "[3]; 1 h p.i. (n=8), OH1 mice", "result": "1.08±0.27", "unit": "%ID g^−1"},
      {"measurement": "Biodistribution, Heart", "setting": "[3]; 1 h p.i. (n=8), OH1 mice", "result": "0.60±0.16", "unit": "%ID g^−1"},
      {"measurement": "Biodistribution, Intestine", "setting": "[3]; 1 h p.i. (n=8), OH1 mice", "result": "0.45±0.11", "unit": "%ID g^−1"},
      {"measurement": "Biodistribution, Kidney", "setting": "[3]; 1 h p.i. (n=8), OH1 mice", "result": "3.06±0.63", "unit": "%ID g^−1"},
      {"measurement": "Biodistribution, Liver", "setting": "[3]; 1 h p.i. (n=8), OH1 mice", "result": "1.85±0.24", "unit": "%ID g^−1"},
      {"measurement": "Biodistribution, Lung", "setting": "[3]; 1 h p.i. (n=8), OH1 mice", "result": "1.41±0.26", "unit": "%ID g^−1"},
      {"measurement": "Biodistribution, Muscle", "setting": "[3]; 1 h p.i. (n=8), OH1 mice", "result": "0.38±0.09", "unit": "%ID g^−1"},
      {"measurement": "Biodistribution, Pancreas", "setting": "[3]; 1 h p.i. (n=8), OH1 mice", "result": "0.30±0.07", "unit": "%ID g^−1"},
      {"measurement": "Biodistribution, Spleen", "setting": "[3]; 1 h p.i. (n=8), OH1 mice", "result": "0.69±0.09", "unit": "%ID g^−1"},
      {"measurement": "Biodistribution, Stomach", "setting": "[3]; 1 h p.i. (n=8), OH1 mice", "result": "0.72±0.26", "unit": "%ID g^−1"},
      {"measurement": "Biodistribution, Tumor", "setting": "[3]; 1 h p.i. (n=8), OH1 mice", "result": "6.16±1.16", "unit": "%ID g^−1"},
      {"measurement": "tumor to organ ratios", "setting": "[3]; 1 h post-injection", "result": "High tumor to organ ratios"},
      {"measurement": "Biodistribution, Adrenal glands", "setting": "[3]; 2 h p.i. (n=3), OH1 mice", "result": "0.50±0.15", "unit": "%ID g^−1"},
      {"measurement": "Biodistribution, Blood", "setting": "[3]; 2 h p.i. (n=3), OH1 mice", "result": "0.58±0.14", "unit": "%ID g^−1"},
      {"measurement": "Biodistribution, Heart", "setting": "[3]; 2 h p.i. (n=3), OH1 mice", "result": "0.29±0.10", "unit": "%ID g^−1"},
      {"measurement": "Biodistribution, Intestine", "setting": "[3]; 2 h p.i. (n=3), OH1 mice", "result": "0.36±0.04", "unit": "%ID g^−1"},
      {"measurement": "Biodistribution, Kidney", "setting": "[3]; 2 h p.i. (n=3), OH1 mice", "result": "2.07±0.46", "unit": "%ID g^−1"},
      {"measurement": "Biodistribution, Liver", "setting": "[3]; 2 h p.i. (n=3), OH1 mice", "result": "1.48±0.31", "unit": "%ID g^−1"},
      {"measurement": "Biodistribution, Lung", "setting": "[3]; 2 h p.i. (n=3), OH1 mice", "result": "2.85±2.69", "unit": "%ID g^−1"},
      {"measurement": "Biodistribution, Muscle", "setting": "[3]; 2 h p.i. (n=3), OH1 mice", "result": "0.28±0.17", "unit": "%ID g^−1"},
      {"measurement": "Biodistribution, Pancreas", "setting": "[3]; 2 h p.i. (n=3), OH1 mice", "result": "0.21±0.02", "unit": "%ID g^−1"},
      {"measurement": "Biodistribution, Spleen", "setting": "[3]; 2 h p.i. (n=3), OH1 mice", "result": "0.65±0.25", "unit": "%ID g^−1"},
      {"measurement": "Biodistribution, Stomach", "setting": "[3]; 2 h p.i. (n=3), OH1 mice", "result": "0.46±0.12", "unit": "%ID g^−1"},
      {"measurement": "Biodistribution, Tumor", "setting": "[3]; 2 h p.i. (n=3), OH1 mice", "result": "4.63±1.54", "unit": "%ID g^−1"},
      {"measurement": "tumor uptake on co-injection of competitor", "setting": "[4]; co-injection of 50 μg AMD3100 per mouse (data not shown)", "result": "significantly reduced"},
      {"measurement": "tumor uptake on co-injection of competitor", "setting": "[4]; co-injection of 50 μg cyclo-(-D-Tyr 1-Arg 2-Arg 3-Nal 4-Gly 5) per mouse", "result": "significantly reduced"},
      {"measurement": "accumulation in CXCR4-expressing tumors", "setting": "[4]; nude mice bearing OH-1 human small-cell lung cancer xenografts", "result": "accumulated in high levels"}
    ]},
    {"molecule": "cyclo-(-D-Tyr 1-Arg 2-Arg 3-Nal 4-Gly 5) [1 a]", "values": [
      {"measurement": "IC50", "setting": "[5]", "result": "4.3 ± 1.2", "unit": "nM"}
    ]}
  ]
}
